Laboratory results from publication PMC10749586 (Nature, 2023).
Like-named read-outs stand apart in the source and are kept apart here.

Experiments:
KARPAS422 cells [1] = assay: Cell viability; type: cell-based, human; conditions: for fold less-effective cell killing than TCIP1: JQ1 and BI3812 added separately or together, 72 h
DLBCL cell lines = assay: Cell viability; type: cell-based, human; conditions: titrated against constant TCIP1 that kills 50–95% of cells within 72 h
[2] = system: MYC, p21, FOXO3, BCL6, BRD4 protein levels; conditions: BET/BRD4 inhibitor; cited from earlier work
[3] = system: KARPAS422 cells gene expression; assay: RNA sequencing in KARPAS422 cells; type: cell-based, human
[4] = biological target: BRD4(BD1)-TCIP1-BCL6(BTB) ternary complex (Homo sapiens, UniProt O60885+P41182, C67R/C84N/C8Q); assay: Biolayer interferometry of ternary complex; type: binding
Outline: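 Biolayer interferometry used biotinylated BCL6(BTB)-AviTag (100 nM) loaded on streptavidin tips. Wells held tag-cleaved BRD4(BD1) (50 µM, excess) with test compound titrated from 5.5 nM to 12 µM, at 25 °C. Steps were 300 s association, 300 s dissociation and 30 s baseline. Off-rate came from dissociation curves at 7–8 doses, n = 3 independent replicates, mean ± s.d.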

[5] = system: MYC, p21, FOXO3, BCL6, BRD4 protein levels; assay: Western blots of target proteins in DLBCL cells; type: cell-based, human
Outline: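 Cells plated at 1 M ml−1 were treated with test compound (e.g., 20 h in KARPAS422). Two million cells were lysed on ice in RIPA (pH 8, 1% SDS, 1 mM DTT) with benzonase for 20 min. Lysates were cleared at 14,000g for 10 min at 4 °C and quantified by Bradford. Immunoblots probed BCL6, BRD4, BCL2, p53, MYC, FOXO3 and p21, with GAPDH as loading control.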

[6] = system: BRD4 / Pol II / H3K27ac chromatin occupancy; assay: ChIP-seq; type: cell-based, human
Outline: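 KARPAS422 cells (30 million) received test compound or DMSO, then were crosslinked with 1% formaldehyde for 12 min and quenched with 0.125 M glycine. Nuclei were prepared and immunoprecipitated overnight at 4 °C. Chromatin input was 50 µg for Pol II Ser2/Ser5 phos and 25 µg for H3K27ac, with Drosophila spike-in. Differential peaks: Wald test, Benjamini–Hochberg, padj ≤ 0.05, |log2| ≥ 0.5.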

BRD4(BD1) = BRD4(BD1) (Homo sapiens, UniProt O60885); assay: ITC binary titration, TCIP1 and BRD4; type: binding; conditions: read-out: Kd of BRD4-TCIP1 (binary)
BCL6 reporter = BCL6 reporter assay in KARPAS422 cells; type: cell-based, human; conditions: read-out: EC50 of BCL6 reporter activation, 8 h
Outline: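 KARPAS422 cells were lentivirally transduced with the BCL6 reporter construct and selected. They were then treated with test compound for 8 h, washed in 2.5% FBS/PBS, stained with 7-AAD (1:250 v/v) for live/dead and analysed by flow cytometry. A GFP-positive gate was set from non-transduced cells. The FITC histogram area past threshold, over live cells, was normalized to DMSO.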

KARPAS422 cells [7] = assay: Annexin V apoptosis assay; type: cell-based, human
Outline: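 KARPAS422 cells (500,000, plated at 1 M ml−1) were exposed to test compound for the stated times and doses, then harvested on ice and washed twice. They were stained with 7-AAD plus FITC-annexin V for 15 min at room temperature and read immediately by flow cytometry. Gates came from single-stain and no-stain controls. Kinetics used 2–6 biological replicates, mean ± s.d.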

KARPAS422 cells [8] = assay: Cell cycle and TUNEL analysis; type: cell-based, human; conditions: cell-cycle analysis with TUNEL; 100 nM, 24 h
SUDHL5 cells = assay: Cell viability in SUDHL5 cells with or without serum starvation; type: cell-based, human
Outline: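 SUDHL5 cells were arrested in G0/G1 by serum starvation, or left unstarved, before test compound addition. Viability was read with PrestoBlue resazurin reagent (1.5 h, fluorescence 560/590 nm). Signal was background-subtracted and normalized to DMSO-treated cells. n = 3 biological replicates, mean ± s.d.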

[9] = Mouse tolerability and pharmacokinetic study; type: in vivo; conditions: 10 mg kg^−1 i.p. once daily for 5 days, C57BL/6 mice
[10] = system: primary human tonsillar lymphocytes; assay: Cell viability of primary human tonsillar lymphocytes; type: cell-based; conditions: read-out: EC50 of cell viability, 72 h
OCILY19 cells = assay: Cell viability of OCILY19 cells; type: cell-based, human; conditions: OCILY19, no detectable BCL6
[11] = 2 h, 10 nM, out of 51,678 consensus peaks

In the case of `CNC(=O)COc1cc2cc(Nc3nc(N4CCC(C(=O)N(C)C)CC4)ncc3Cl)cc(OC)c2n(C)c1=O` [BI3812], the “fold less-effective cell killing than TCIP1” value (KARPAS422 cells [1]) is reported as 100–1,000 fold and the “rescue of TCIP1-induced cell death by competitive titration” value (DLBCL cell lines) is reported as “prevented death by TCIP1”.
For `Cc1sc2c(c1C)C(c1ccc(Cl)cc1)=N[C@@H](CC(=O)OC(C)(C)C)c1nnc(C)n1-2` [JQ1], the “drug level at which MYC expression is reduced” value [2] is listed as 500 nM, the “fold less-effective cell killing than TCIP1” value (KARPAS422 cells [1]) is listed as 100–1,000 fold and the “rescue of TCIP1-induced cell death by competitive titration” value (DLBCL cell lines) is listed as “prevented death by TCIP1”.
With `CNC(=O)COc1cc2cc(Nc3nc(N4CCC(C(=O)NCCCCCCCNC(=O)C[C@@H]5N=C(c6ccc(Cl)cc6)c6c(sc(C)c6C)-n6c(C)nnc65)CC4)ncc3Cl)cc(OC)c2n(C)c1=O` [TCIP1] the “number of genes induced at early timepoints” value ([3]; 10 nM, 1, 2 and 4 h, KARPAS422) was “approximately 140 genes”, the “number of genes with increased expression” value ([3]; 10 nM, 20 h, KARPAS422) was 1,654 genes and the “number of genes with reduced expression” value ([3]; 10 nM, 20 h, KARPAS422) was 1,347 genes. For the same molecule, the “time to upregulation of the long isoform of BCL6 mRNA” value ([3]; RT-qPCR, 10 nM) was 1 to 2 h, the “off-rate of ternary complex” value [4] was 26 ms^−1 and the “time to FOXO3 activation” value ([5]; 10 nM) was ≤ 2 h. The “effect on BRD4 protein levels” value ([5]; 20 h, KARPAS422) was “did not change substantially”, the “time to reduction of MYC protein levels” value ([5]; after addition of drug) was ≤ 2 h and the “concentration from which MYC levels are reduced” value ([5]; western blot, DLBCL cells) was “less than 1 nM”. The “concentration that activates FOXO3” value ([5]; western blot, DLBCL cells) was 0.5 nM, the “concentration inducing the BCL6L isoform” value ([5]; western blot, Fig. 4k) was ≤ 1 nM and the EC50 (KARPAS422 cells [1]; read-out: EC50 of cell viability, KARPAS422, 72 h after addition of drug) was 1.3 nM. The H3K27ac peaks decreased [6, 11] was 70 peaks, the H3K27ac peaks increased [6, 11] was 126 peaks and the “increase of BRD4 binding over genomic BCL6-binding sites” value ([6]; ChIP-seq) was 50%. The “BRD4 levels increase at promoters of upregulated genes” value ([6]; ChIP-seq, 1 h of TCIP1 addition) was “approximately 150%”, the Kd (BRD4(BD1)) was 5080 nM and the EC50 (BCL6 reporter) was 5 nM. The “time to detectable apoptosis” value (KARPAS422 cells [7]) was 4 to 8 h, the cell-cycle effect (KARPAS422 cells [8]) was “induced both a G1/S and G2/M block in the cell cycle” and the EC50 (SUDHL5 cells; read-out: EC50 of cell viability after G0/G1 arrest, SUDHL5, serum starvation) was 0.25 nM. For the same molecule, the EC50 (SUDHL5 cells; read-out: EC50 of cell viability without arrest, SUDHL5, no serum starvation) was 3.2 nM, the body weight change [9] was “no significant changes in mouse body weight” and the “histology (haematoxylin and eosin) of lung and spleen” value [9] was “did not reveal noticeable abnormalities”. For the same molecule, the EC50 [10] was ~210 nM and the “response in cell viability” value (OCILY19 cells) was “little or no response compared with controls”.
